Compound activity (PubChem)
The list is not random: actives were taken first. Their share in the collection is about 2.4%.
Cardio protect: myocardial damage modulation in H9c2 cells | H9c2 cardiomyocytes, H2O2 injury protection, ATPLite, 2 h | protection from H2O2 cell death, % at 20 µM | 360,000 compounds, 0.63% hits;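 active = compounds giving at least 50% protection of heart cells from peroxide-induced death in the single-dose screen, raw or plate-pattern-corrected value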
JMJD2C inh: inhibitors of human GASC-1 (JMJD2C) demethylase. AID 2099. GST-JMJD2C(1-420) H3K9me3 demethylation, DELFIA europium. 330,000 compounds, 0.069% hits. inhibition, % at 2.35 µM;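 active = more than half of a compound's replicate wells show inhibition beyond 50%, single wells judged on their own value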;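 note: signal counts dimethyl H3K9 product captured on neutravidin plate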
Target sequence (Q9H3R0 1-420 limits assumed): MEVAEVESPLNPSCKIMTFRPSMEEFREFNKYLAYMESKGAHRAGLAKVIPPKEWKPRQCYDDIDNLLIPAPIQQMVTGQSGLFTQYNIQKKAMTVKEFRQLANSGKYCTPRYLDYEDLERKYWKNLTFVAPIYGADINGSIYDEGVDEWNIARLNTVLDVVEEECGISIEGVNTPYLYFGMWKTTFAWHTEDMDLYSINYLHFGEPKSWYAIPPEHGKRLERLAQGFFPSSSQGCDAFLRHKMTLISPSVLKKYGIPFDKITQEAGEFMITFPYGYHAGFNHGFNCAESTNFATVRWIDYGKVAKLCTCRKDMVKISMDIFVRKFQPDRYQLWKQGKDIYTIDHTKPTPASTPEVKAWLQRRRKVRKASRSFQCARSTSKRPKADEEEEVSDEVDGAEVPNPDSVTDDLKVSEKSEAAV
PP5 primary: inhibitors of human protein phosphatase 5 (PP5); P53041; purified PP5c, OMFP substrate fluorescence; inhibition, % at 6.7 µM; 320,000 compounds, 0.18% hits;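 active = inhibition above the campaign's mean inhibition across all tested compounds plus 3 SD, cut at about 9.5% in these data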
T cruzi inh: blocks replication of Trypanosoma cruzi; T. cruzi beta-gal in NIH3T3, luminescence, 90 h; inhibition, % (no concentration beside the values); 300,000 compounds, 1.4% hits;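 active = mean inhibition across valid replicates above about 55%, limit read from the data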;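 note: signal also drops with host cell toxicity which is not excluded here; higher percent means less beta-gal luminescence so fewer parasites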
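Assay system: NIH/3T3 fibroblasts plus reporter T. cruzi. Amount: NIH/3T3 cells, 5,000 per well. Buffer or medium: DMEM, 2% fetal bovine serum. Doses: compound pinned at 50 nL/well, DMSO. Schedule: ≥90 h infection period, 3 h prior cell attachment. Signal: luminescent β-galactosidase signal after 60 min lysis. Read-out: parasite load inhibition, %.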
Fh CTSL1 inh: blocks F. hepatica cathepsin L1 in PFM18AAP counter-screen; AID 1906; inhibition, % at 5.96 µM; recombinant F. hepatica cathepsin L1, Z-Leu-Arg-MCA fluorescence; 300,000 compounds, 0.49% hits;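 active = inhibition above the mean of all tested compounds plus 3 SD, set per screening campaign, cut at about 17% in these data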
p-CIP stab down: lowers stability of the mouse p/CIP coactivator protein; F442A p/CIP-EGFP cells, EGFP fluorescence, 16 h; 290,000 compounds, 0.01% hits; Q05BA5; decrease of EGFP signal, % at 10 µM;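 active = EGFP signal decrease of at least 30% at 10 µM or well 3 SD below plate mean, unless failing retest; inactive = the rest, including hits failing retest or dose response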
Hits are given with their value; n = inactive; u = inconclusive; x = no result given.

SMILES | Cardio protect | JMJD2C inh | PP5 primary | T cruzi inh | Fh CTSL1 inh | p-CIP stab down
O=C(Nc1ccc(C(F)(F)F)cc1)N1CCN(c2ccnc3cc(Cl)ccc23)CC1 | n | n | n | 68.5 | n | n
COCCNc1ccc(-c2nn(C)c(=O)c3ccccc23)cc1[N+](=O)[O-] | n | n | n | n | n | n
Cc1nc2ccccc2c2oc(C(=O)NCCCN3CCCC(C)C3)cc12 (stereo not drawn) | n | n | n | n | n | n
N#Cc1c(C#N)c(SSc2c(C#N)c(C#N)c(N)n2-c2ccccc2)n(-c2ccccc2)c1N | n | x | x | x | x | x
NS(=O)(=O)c1ccc(CCNS(=O)(=O)c2ccc(Cl)s2)cc1 | n | n | x | x | x | x
O=C(Oc1ccc(Cl)c2cccnc12)c1cccc([N+](=O)[O-])c1 | 64 | n | n | n | n | n
NC(=O)c1nsc(C(=O)N(c2cccc(O)c2)C(C(=O)NC2CCCC2)c2ccc(Cl)cc2)c1N (stereo not drawn) | n | n | n | n | n | n
O=S1(=O)CCOC(CO)CN1Cc1ccc(Cl)c(Cl)c1 (stereo not drawn) | n | x | x | x | x | x
O=C(CN(c1ccc(Br)cc1)S(=O)(=O)c1ccc(Cl)c([N+](=O)[O-])c1)NCC1CCCO1 (stereo not drawn) | n | x | x | x | x | x
C=C(C)CSc1nc2sc3c(c2c(=O)n1-c1ccccc1)CCN(C)C3 | n | n | n | 55 | n | n
CCc1ccc2oc(-c3cc(N=Cc4cccc(OC)c4O)ccc3O)nc2c1 | x | n | n | 64 | n | n
FC(F)(F)c1cccc(CN2CCC(c3cc(-c4cccs4)n[nH]3)CC2)c1 | n | n | n | 60.6 | n | n
CCN(Cc1ccc2c(c1)OCCO2)C(=O)CN1C(=O)NC2(CCCCC2)C1=O | n | n | n | x | x | x
CCOC(=O)/C(=C\c1ccccc1)C(=O)CCN1CCOCC1 | n | x | x | x | x | x
O=c1c2ccccc2ncn1-c1ccc([N+](=O)[O-])cc1[N+](=O)[O-] | n | n | n | 63 | n | n
CC(C)n1c(O)c(N=Nc2ccc(Cl)nn2)c2ccccc21 | 65.1 | n | n | n | n | n
CC(C)(C)c1ccc(C(=O)NC(=O)CSc2n[nH]c(N)n2)cc1 | n | n | n | x | x | x
CCCn1c(NC(=O)c2ccc(F)cc2)nc2ccccc21 | n | n | n | 83.8 | n | n
c1ccc(CCNc2ccnc3cc4ccccc4cc23)cc1 | n | n | x | 59 | x | n
Cc1cc(N(C)/N=C/c2ccccc2O)nc(-c2ccccc2O)n1 | 50.2 | n | n | n | n | n
COC(=O)C(Cc1ccccc1)NC(=O)CNC(=O)c1ccccc1OC (stereo not drawn) | n | n | n | n | n | n
c1ccc(Cn2nnnc2C(c2ccncc2)N2CCOCC2)cc1 (stereo not drawn) | n | n | n | n | n | n
O=C(Oc1ccc2ccc(=O)oc2c1)c1ccco1 | n | n | n | 63.6 | n | n
Cc1ccc(-c2cc(C(=O)Nc3cnn(C45CC6CC(CC(C6)C4)C5)c3)no2)cc1 | n | n | n | n | n | n
O=C(Nc1ncc(Cc2cc(Cl)ccc2Cl)s1)c1ccc([N+](=O)[O-])cc1 | n | n | n | 57 | n | n
SMILES | Cardio protect | JMJD2C inh | PP5 primary | T cruzi inh | Fh CTSL1 inh | p-CIP stab down
COc1ccc(CCN(C)CCC(=O)Nc2ccc(C)cc2)cc1OC | n | n | n | 58.6 | n | n
O=C(Nc1cccc(Cl)c1)c1nc[nH]c1C(=O)NCCCCNC(=O)c1[nH]cnc1C(=O)Nc1cccc(Cl)c1 | 74 | x | x | x | x | x
CN(C)C(=O)CSc1nc2ccccc2c(=O)[nH]1 | 81 | n | n | n | n | n
CN1CCN(c2ccc(S(=O)(=O)N3CCCCC3)cc2[N+](=O)[O-])CC1 | n | n | n | 68 | n | n
O=C(CNC(=O)c1cc(Cl)cc([N+](=O)[O-])c1)OCC(=O)N1CCCCC1 | n | n | n | x | x | x
CCCNC(=O)C1(C)CCN(Cc2cccc(OC(=O)c3ccccc3)c2)C1 (stereo not drawn) | n | x | x | x | x | x
O=C(COc1ccccc1)OCc1cc(-c2ccco2)on1 | n | n | n | x | x | x
Cc1ncc(CO)c(/C=N/NC(=O)c2cc(Br)ccc2O)c1O | 50 | n | n | n | n | n
O=C(O)c1ccc(C(=O)O)c(C(=O)c2ccc(NC(=O)c3ccccc3)cc2)c1 | n | n | n | n | n | n
CCN(CC)CCN1C(=O)C(=O)/C(=C(/O)c2ccc(S(=O)(=O)N3CCOCC3)cc2)C1c1ccc(Cl)cc1 (stereo not drawn) | n | n | n | n | n | n
Nc1c2c(nc3ccccc13)CSCC2 | n | n | n | 55 | n | x
Cc1ccc(C)c2[nH]c(=O)c(CN(Cc3ccc4c(c3)OCO4)Cc3nnnn3Cc3ccco3)cc12 | 60.2 | n | n | n | n | n
COc1ccc(OC)c2sc(N3CCN(C(=O)c4ccc5ncsc5c4)CC3)nc12 | n | n | n | n | n | x
O=C(Cn1[nH]c(=O)c2ccccc2c1=O)OCC(=O)N1CCCc2ccccc21 | 86 | n | n | n | n | n
O=C(COC(=O)c1cnccn1)NCCc1ccc(Cl)cc1 | n | x | x | x | x | x
CC[N+]1(C)CCC(O)(/C=C/c2ccccc2)C(C(=O)/C=C/c2ccccc2)C1 (stereo not drawn) | n | x | x | x | x | x
Cc1cc(SCC(=O)c2ccc(O)c(O)c2)nc2ccccc12 | 51 | n | n | n | n | n
Cc1ccc2nc(/C(C#N)=C\c3ccc([N+](=O)[O-])o3)[nH]c2c1 | n | n | n | 66.7 | n | n
COc1cc(C(=O)NNC(=S)NC(=O)c2ccc(F)cc2)cc(OC)c1OC | n | n | n | 65 | n | n
Cc1ccc(NC(=O)C2C3CCCC2C3c2ccccc2)cc1C (stereo not drawn) | n | n | n | n | n | n
O=c1ccsn1Cc1ccccc1 | n | n | n | 67.2 | 24.0 | n
CN(C)CCOc1ccc(/C(=C(/CCCl)c2ccccc2)c2ccccc2)cc1 | n | u | n | 62.4 | n | x
Oc1c(CN2CCOCC2)cc(COCc2ccccc2)c2cccnc12 | n | n | n | 62 | n | n
